Cdc25B inh: inhibitors of Cdc25B phosphatase catalytic domain, primary screen, biochemical, OMFP fluorescence; M-phase inducer phosphatase 2 (Homo sapiens), P30305; recombinant Cdc25B, OMFP fluorescence Ex485/Em525; inhibition, %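 (compounds tested at 10 µM final in the well)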; 65,000 tested, 0.1% active; AID 368, 2006; in the data active means inhibition above about 50%
HEK293 NFkB inh: inhibitors of PMA/ionomycin-induced NF-kB reporter, primary screen, antigen receptor NF-kB inhibitor project, cell-based, HEK-293 luciferase reporter, luminescence; HEK-293 NF-kB luciferase reporter; 62,000 tested, 0.21% active; inhibition, % at 3 µM; AID 465, 2006;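 active means inhibition above the mean of all tested compounds plus 3 SD, cut at about 40% in these data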;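 further: 0% = stimulated DMSO wells and 100% = 10 µM reference inhibitor 5653914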
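Reagent: PMA plus ionomycin mix as NF-kB-activating stimulus. Assay system: NF-kB luciferase reporter HEK-293 cells. Technique: luminescence from luciferase substrate reagent. Incubation: 1 h compound pre-incubation, 16 h PMA/ionomycin at 37 °C. Benchmarks: DMSO only as uninhibited control, 10 µM reference inhibitor as full inhibition. Repeats: tested once.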
M1 ag: M1 muscarinic receptor agonists, primary screen, CHO-M1 cells, Fluo-4 calcium, agonist mode. Muscarinic acetylcholine receptor M1. Fluo-4 calcium fluorescence; active compounds read high. B-score at 10 µM. 64,000 tested, 3% active;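 active means fluorescence rise, raw or as B-score row- and column-corrected plate score, outside the 99.7% band of its plate's samples, either direction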
M1 antag: antagonists of rat M1 muscarinic receptor | AID 628, 2007 | B-score at 10 µM | CHO-M1 cells, Fluo-4 calcium, ACh EC80 antagonist mode; active compounds read low | 64,000 tested, 3.4% active | Muscarinic acetylcholine receptor M1 (Rattus norvegicus), P08482;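 active means calcium fluorescence response, raw or row-and-column corrected B-score, differing from the plate sample mean either way at a set confidence level, mostly lower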
Her2 expr inh: inhibitors of Her2 protein expression, primary screen, SKBR-3 cells, AlphaScreen, 66K library; SKBR-3 HER2 protein level, 18-24 h; active compounds read low; 65,000 tested, 0.69% active; AID 645, 2007; HER2 level % of control, % at 10 µM;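 active means HER2 level under 5% of the carrier-only control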;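 further: 100% = DMSO carrier and 0% = 500 nM PU-H71 HSP90 inhibitor; lower value means stronger loss of Her2 protein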
Target sequence (P04626 whole entry, looked up): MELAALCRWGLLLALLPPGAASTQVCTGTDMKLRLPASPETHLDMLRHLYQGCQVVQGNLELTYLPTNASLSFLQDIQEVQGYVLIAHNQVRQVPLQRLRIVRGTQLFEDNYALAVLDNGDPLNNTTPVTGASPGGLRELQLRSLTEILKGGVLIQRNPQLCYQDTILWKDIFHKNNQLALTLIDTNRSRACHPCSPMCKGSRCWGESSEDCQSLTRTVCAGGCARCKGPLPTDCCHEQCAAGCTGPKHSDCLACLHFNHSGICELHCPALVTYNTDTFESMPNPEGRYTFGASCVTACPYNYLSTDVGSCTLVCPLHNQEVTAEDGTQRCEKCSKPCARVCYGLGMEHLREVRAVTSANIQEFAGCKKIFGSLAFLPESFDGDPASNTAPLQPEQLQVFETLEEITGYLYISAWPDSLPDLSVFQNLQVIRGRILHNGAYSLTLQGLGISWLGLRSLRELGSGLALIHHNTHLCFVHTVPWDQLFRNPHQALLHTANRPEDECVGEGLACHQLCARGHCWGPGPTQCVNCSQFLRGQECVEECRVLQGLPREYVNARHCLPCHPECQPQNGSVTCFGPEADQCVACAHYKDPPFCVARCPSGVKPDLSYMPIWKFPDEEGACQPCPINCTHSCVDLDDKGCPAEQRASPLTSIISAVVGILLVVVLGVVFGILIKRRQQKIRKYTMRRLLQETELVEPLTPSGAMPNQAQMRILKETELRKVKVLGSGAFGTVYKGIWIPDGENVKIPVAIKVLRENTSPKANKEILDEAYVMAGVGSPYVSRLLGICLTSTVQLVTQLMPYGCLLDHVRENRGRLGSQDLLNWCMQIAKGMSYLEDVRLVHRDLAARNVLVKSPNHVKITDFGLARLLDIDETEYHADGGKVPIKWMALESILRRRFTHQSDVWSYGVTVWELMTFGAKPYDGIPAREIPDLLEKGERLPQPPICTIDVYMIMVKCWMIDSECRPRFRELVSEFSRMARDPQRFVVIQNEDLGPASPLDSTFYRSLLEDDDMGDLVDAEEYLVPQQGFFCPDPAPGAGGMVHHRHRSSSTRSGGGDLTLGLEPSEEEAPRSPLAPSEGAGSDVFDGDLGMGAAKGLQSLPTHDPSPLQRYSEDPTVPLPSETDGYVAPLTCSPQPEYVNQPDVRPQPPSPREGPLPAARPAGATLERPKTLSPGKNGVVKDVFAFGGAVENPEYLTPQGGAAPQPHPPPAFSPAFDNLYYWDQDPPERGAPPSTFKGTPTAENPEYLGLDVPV
DUSP1 inh: MKP-1 phosphatase inhibitors, primary screen, biochemical, in vitro; Dual specificity protein phosphatase 1 (Homo sapiens), P28562; recombinant MKP-1, OMFP hydrolysis fluorescence; inhibition, %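 (compounds tested at a single concentration somewhere between 10 and 100 µM)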; 65,000 tested, 0.15% active; AID 374, 2006;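 active means inhibition above about 50%, limit read from the data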;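 further: 0% = DMSO max control wells and 100% = wells with enzyme stopped by NaOH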
M1 antag conf: rat M1 muscarinic receptor antagonists, confirmation, CHO cells, Fluo-4 calcium, duplicate. calcium response (max-min fluorescence) at 10 µM. ACh EC80 antagonism; active compounds read low. 1,700 tested, 43% active. shares compounds with M1 antag;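 active means calcium response below the same-plate mean of wells given acetylcholine alone at its 80%-effect dose, minus 3 SD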;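 further: raw fluorescence intensity difference in arbitrary instrument units and not normalized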
mGluR4 antag: human mGluR4 response to M1 antagonist hits, M1 allosteric modulator project, cell-based, antagonist mode, secondary assay 1; shares compounds with M1 antag; fluorescence response (max-min) at 10 µM; 1,700 tested, 0.9% active; CHO-mGluR4 calcium flux, Fluo-4 fluorescence, glutamate EC80; active compounds read low;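 active means fluorescence response below the plate's average for near-maximal glutamate wells, less 3 SD of those wells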;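 further: raw unnormalized fluorescence span taken in the window right after glutamate addition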
Starred values were filed as active, the others as inactive; x = no result given. Hits are enriched below; roughly 6.8% of the tested compounds scored in any of these assays.

SMILES	Cdc25B inh	HEK293 NFkB inh	M1 ag	M1 antag	Her2 expr inh	DUSP1 inh	M1 antag conf	mGluR4 antag
Cc1c(Cl)cccc1N1C(=O)C2ON(c3ccccc3)C(c3cccnc3)C2C1=O (configuration not stated)	17.4	x	0.322	-2.1*	94.6	-13.9	652	250
Cc1ccc(C(C(=O)NC2CCCC2)N(Cc2cccnc2)C(=O)c2snc(C(N)=O)c2N)o1 (configuration not stated)	9.0	16.4	-0.0278	-0.32*	81.9	-11.6	600	221
CCOC(=O)C1=C(O)CCn2c1nc1ccccc12	-8.7	10.7	0.0861	-2.32*	128.5	1.0	640	233
Cn1c(=O)c2c(nc(SCCN3CCCCC3)n2Cc2ccc(Cl)cc2)n(C)c1=O	13.0	x	-0.878	-7.77*	107.3	-8.9	86.7*	248
CCOc1ccc2nc(NC(=O)CN3CCC(n4nnc5cc(F)ccc54)CC3)sc2c1	-3.7	17.0	0.519	-1.92	65.7	29.4	x	x
CCOC(=O)N1CCN(C(=O)c2cccn3c(=O)c4sccc4nc23)CC1	-9.4	5.3	-1.2	0.0147	66.6	3.7	x	x
O=C(COC(=O)C1CCN(S(=O)(=O)c2cccs2)CC1)c1cc2ccccc2o1	-2.1	7.3	-1.04	-0.445	87.6	21.1	x	x
CCN(CC)Cc1c(O)ccc2c(-c3ccccc3)cc(=O)oc12	-0.8	9.8	0.925	-0.487	81.1	-2.5	x	x
NC(=O)C1CCCN(C(=O)c2ccc(Cl)cc2)C1 (configuration not stated)	-2.9	11.8	0.257	-0.949	124.3	2.7	x	x
CSc1nnc2c3ccccc3n(Cc3ccccc3)c2n1	-0.2	11.3	0.756	-0.295	61.8	7.9	x	x
CC1CN(c2ccc(Oc3ccccc3)cc2)c2nc3c(c(=O)n(CC(N)=O)c(=O)n3C)n2C1 (configuration not stated)	-13.9	-4.7	0.187	-0.134	92.1	18.7	x	x
Cc1cc(Cl)ccc1OCCCC(=O)NC1CCN(C)CC1	-6.3	15.3	-0.769	-2.87*	96.2	1.6	479*	211
Cc1c(N(C(=O)Nc2ccccc2)C2=NCC(C)S2)c(=O)n(-c2ccccc2)n1C (configuration not stated)	-9.9	9.8	0.663	-4.4*	110.4	-0.1	604	242
COc1ccccc1CNS(=O)(=O)c1cccc(S(=O)(=O)N2CCOCC2)c1	9.0	5.8	1.31	-4.68*	106.0	-2.4	605	209
CCOC(=O)/C=C1\SCC(=O)N1CC(=O)Nc1ccc2c(c1)CCC2	-4.7	7.8	0.39	-1.9*	78.6	34.4	652	183
O=C(CSc1nnc(CNC(=O)c2ccccc2F)o1)c1ccccc1	-0.2	14.1	-1.96	-3.24*	104.4	-4.4	611	245
COC(=O)C1=C(NC(=O)c2cccc(C)c2)CCS1	-9.5	-0.1	x	x	117.0	2.0	x	x
Cn1c(=O)c2c(nc(SCCCO)n2Cc2ccccc2Cl)n(C)c1=O	-4.3	6.2	0.454	-0.0495	101.2	-14.4	x	x
Cc1ccc(S(=O)(=O)N2CCN(S(=O)(=O)N3CCCCC3)CC2)cc1	-3.4	9.4	-1.12	1.34	127.4	4.0	x	x
CCC(C)N(CCNC(=O)CC1Oc2ccccc2NC1=O)C1CCCCC1 (configuration not stated)	-7.5	5.2	-0.0933	-10.6*	80.2	5.5	61.2*	229
COc1cc(C(=S)N2CCCC2)cc(Cl)c1O	-4.2	11.0	-0.0105	-2.02*	134.7	38.9	685	246
OCCN=C(c1ccccc1)C12CN3CN(CN(C3)C1)C2	-34.9	x	-0.866	-2.4*	111.2	-17.4	466	215
Cc1ccc2c(c1)NC(=O)C(CC(=O)NCCCN1CCN(c3cc(Cl)ccc3C)CC1)O2 (configuration not stated)	-4.6	9.1	-0.798	-2.1*	66.7	-9.1	332*	254
Cc1ccc2c(CC(=O)OC(C)C(=O)NCc3ccc4c(c3)OCO4)coc2c1 (configuration not stated)	-7.4	18.0	0.645	-0.187	82.8	25.8	x	x
Cc1cc(NC(=O)c2ccc(S(=O)(=O)N3CCOCC3)cc2)nc2c1c(=O)oc1ccccc12	-2.5	-0.1	0.209	-0.584	55.3	36.3	x	x
SMILES	Cdc25B inh	HEK293 NFkB inh	M1 ag	M1 antag	Her2 expr inh	DUSP1 inh	M1 antag conf	mGluR4 antag
CC(NC(=O)c1cccnc1)C(c1cccs1)N1CCN(C)CC1 (configuration not stated)	-2.2	-0.3	0.581	0.166	85.6	6.0	x	x
Cc1cc(C(=O)N2CCN(C(c3ccccc3)c3ccccc3)CC2)on1	-15.5	-2.9	-0.00288	-1.35*	92.4	-3.2	361*	241
CCN(CC)C(=O)c1sc2nc(-c3ccc(OC)cc3)cn2c1C	-12.2	-36.0	-0.0245	-0.39	91.4	19.6	x	x
COC(=O)C1=C(C)N(c2cc(Cl)cc(Cl)c2)C(=O)C1	-1.3	21.4	0.32	-0.0378	112.5	-0.9	x	x
O=c1/c(=C\c2cccn2-c2ccccc2)sc2nc3ccccc3n12	-21.9	x	8.42	-0.126	102.4	-7.5	x	x
CCOc1ccccc1N1Cc2cc(C)c(C)cc2C1	-47.7	3.7	-0.0415	-1.53*	74.2	1.2	655	231
COc1ccccc1-n1c(C)nnc1SCC(N)=O	-0.8	-10.0	0.199	-4.33*	112.4	-19.1	486	233
NC/C(=N\O)c1ccc(Cl)cc1Cl	6.5	0.9	-0.324	0.0878	94.8	10.1	x	x
CCOc1nc(C#N)nc(N2CCCCC2)n1	-8.5	26.2	-1.64	-1.2*	58.8	-25.6	430*	234
Cc1ccc2[nH]c(=O)c(CN(CCN3CCOCC3)C(=O)Nc3ccccc3F)cc2c1	3.1	-17.2	-1.01	-0.509	89.0	3.3	x	x
CCOc1ccc(Cn2nnc(C(=O)NCc3ccc(OC)cc3)c2N)cc1	0.7	6.4	0.347	-1.55*	59.1	-8.1	620	228
N#C/C(=C(/O)COC(=O)c1ccc2c(c1)OCCO2)c1nc2ccccc2[nH]1	3.2	9.4	1.71	0.402	108.6	18.1	x	x
